From PubChem BioAssay
Sampled rows, rich in hits. Any-hit rate of the full collection: about 3.8%.
OX1R antag-1 – OX1R (human) antagonism. OX1R-expressing cells, FRET antagonist read-out. AID 485270. inhibition, % at 6.6 µM. hit rate 1.8% among 330,000; in the data active = inhibition mostly above about 38%, no sharp cut-off; inactive = mostly below about 40%
Target sequence (O43613 whole entry, looked up): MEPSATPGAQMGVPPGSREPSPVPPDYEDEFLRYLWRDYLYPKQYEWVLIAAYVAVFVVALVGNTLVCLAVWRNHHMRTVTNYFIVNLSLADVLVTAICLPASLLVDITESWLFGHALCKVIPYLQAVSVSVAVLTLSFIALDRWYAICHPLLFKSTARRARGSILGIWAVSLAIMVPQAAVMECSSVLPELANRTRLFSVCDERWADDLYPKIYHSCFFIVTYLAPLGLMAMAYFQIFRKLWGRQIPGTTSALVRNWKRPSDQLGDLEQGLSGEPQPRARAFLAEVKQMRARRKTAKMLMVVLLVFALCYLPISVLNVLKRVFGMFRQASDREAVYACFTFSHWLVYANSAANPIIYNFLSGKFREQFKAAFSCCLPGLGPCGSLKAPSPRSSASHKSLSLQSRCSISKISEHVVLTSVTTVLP
CHO parental Ca – signal in parental CHO cells, OX1R antagonist counter-screen. parental CHO-K1, ATP-induced calcium, Fluo-8 fluorescence. hit rate 0.63% among 330,000. AID 463079. inhibition, % at 5.6 µM;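 active = inhibition above that plate's mean sample inhibition plus 3 SD, cut at about 26% in these data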
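Assay system – parental CHO cells · Reagent – ATP stimulus · Detection – intracellular calcium via Fluo-8 no-wash fluorescent dye · Evaluation – percent inhibition of ATP-evoked calcium rise, normalized to controls · Controls – ATP wells versus no-ATP DMSO wells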
GPR7 antag – blocks human GPR7 receptor signaling; P48145; GPR7-expressing cells, fluorescence antagonist assay; inhibition, % at 4.4 µM; hit rate 1.1% among 290,000; AID 1861; in the data active = inhibition above about 16%, passing the limit was not always enough;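 note: cells stimulated with the agonist NPW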
MPTP block – blocks calcium-induced mitochondrial swelling; isolated mouse mitochondria, Ca2+ swelling absorbance, 30 min; inhibition, % at 10 µM; hit rate 1.4% among 360,000; AID 602449;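 active = inhibition of 50% or more, scaled per plate between neutral and stimulator controls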
OX1R antag-2 – blocks the human orexin 1 receptor | O43613 | CHO/OX1R cells, Fluo-8 calcium fluorescence, orexin A | inhibition, % at 5 µM | hit rate 0.43% among 330,000 | AID 434989;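 active = inhibition above its plate's threshold, mean inhibition of all tested compounds on the plate plus 3 SD, cut at about 37% in these data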
GPR7 antag cf – human GPR7 antagonism, confirmation assay; shares compounds with GPR7 antag; GPR7-expressing cells, calcium fluorescence antagonist mode; inhibition, % at 4.4 µM; hit rate 52% among 2,400; AID 1952; in the data active = inhibition above about 24%;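 note: stimulated with the GPR7 agonist NPW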
MCHR1 antag – counter-screen for GPR7 antagonists: antagonists of human MCHR1 | shares compounds with GPR7 antag | MCHR1-expressing cells, fluorescence antagonist assay | inhibition, % at 4.4 µM | hit rate 62% among 2,400; in the data active = inhibition above about 22%
Each line names hits and unclear results; the compound was inactive in the other large screens (follow-up assays come after a bar, where shown).

COc1ccc(NC(=O)CN(C)C(=O)c2cccc(S(=O)(=O)N3CCN(C)CC3)c2)cc1	none (no result: GPR7 antag)
Cc1cc(N/N=C/c2ccc(Cl)cc2Cl)nc(NCc2ccccc2)n1	none
CCN(CC(=O)Nc1ccc(NC(C)=O)cc1)C(=O)c1ccccc1CCc1ccccc1	none (no result: GPR7 antag)
CN(C)c1ccc([N+](=O)[O-])cc1C(=O)O	none
O=C(N/N=C/c1cc([N+](=O)[O-])ccc1O)c1cccc2ccccc12	GPR7 antag 27 | GPR7 antag cf inactive | MCHR1 antag inactive
COc1ccc2c(c1)sc(N)[n+]2Cc1cc(C)cc2cccnc12	GPR7 antag 38 | GPR7 antag cf 41 | MCHR1 antag 57
CCc1nc(SCC(=O)NC2CCCC2)c2oc3ccccc3c2n1	none
CC(=O)N1CCN(c2ccccc2NC(=O)COc2ccccc2C)CC1	none
O=C(c1cccs1)N1CCC(c2ccccc2)C1 (configuration not stated)	GPR7 antag 21 | GPR7 antag cf inactive | MCHR1 antag inactive
COc1cc(NS(=O)(=O)c2cc3[nH]c(=O)c(=O)[nH]c3cc2C)cc(OC)c1OC	GPR7 antag 43 | GPR7 antag cf inactive | MCHR1 antag inactive
Fc1ccc2nc(-c3ccccc3)ccc2c1	none (no result: OX1R antag-1, CHO parental Ca, GPR7 antag, OX1R antag-2)
Cc1cc(Cl)ccc1NC(=O)CSc1nnc(Cc2cccs2)n1Cc1ccco1	GPR7 antag 23 | GPR7 antag cf 38 | MCHR1 antag 34
COCC(C)NC(=O)CSc1ncnc2sc(-c3ccccc3)cc12 (configuration not stated)	none
CNC(=S)N1CCN(S(=O)(=O)c2ccc3ccccc3c2)CC1	none
COc1ccc(OC)c(/C=N/Nc2nncn2/N=C/c2cc(OC)ccc2OC)c1	none
O=[N+]([O-])c1c(Nc2ccc(O)cc2)cc(Cl)c2nonc12	OX1R antag-1 99, CHO parental Ca 61, GPR7 antag 83, OX1R antag-2 76 | GPR7 antag cf 94 | MCHR1 antag 102
Clc1ccc2[nH]c3c(NCC4CCCO4)ncnc3c2c1 (configuration not stated)	OX1R antag-1 124, CHO parental Ca 38, GPR7 antag 38 (no result: MPTP block) | GPR7 antag cf inactive | MCHR1 antag 62
COc1ccc(Cl)cc1N(CC(=O)NC1CC2CCC1C2)S(=O)(=O)c1ccccc1 (configuration not stated)	GPR7 antag 33 | GPR7 antag cf 37 | MCHR1 antag 62
CC(C)(C)OC(=O)N1CCC(c2c(C(=O)NCC3CCN(C4CCCC4)C3)cnn2-c2ccccc2Cl)CC1 (configuration not stated)	GPR7 antag 44 | GPR7 antag cf 49 | MCHR1 antag 23
CC1C/C(=N\NC(=O)c2ccc(NS(=O)(=O)c3ccc(Br)cc3)cc2)CC(C)(C)C1 (configuration not stated)	none
CN1CCN(c2ccc(S(=O)(=O)N3CCCCC3)cc2NC(=O)Cc2ccc(Cl)cc2)CC1	GPR7 antag 25 | GPR7 antag cf 50 | MCHR1 antag 54
CCN(CC)CCNc1cc(C)c(C#N)c2nc3ccccc3n12	none
FC(F)(F)c1ccccc1Cc1c(C2CCCCC2)nc2ccc(Br)cn12	none (no result: OX1R antag-1, CHO parental Ca, GPR7 antag, OX1R antag-2)
CC1(c2ccc(Cl)cc2Cl)NC(=O)N(CC(=O)NCCC2=CCCCC2)C1=O (configuration not stated)	none (no result: OX1R antag-1, CHO parental Ca, GPR7 antag, OX1R antag-2)
O=C(Nc1ccsc1C(=O)O)c1ccc(Cl)cc1	GPR7 antag 46 | GPR7 antag cf inactive | MCHR1 antag inactive
Fc1ccc(C(c2nnnn2Cc2ccccc2)N2CCSCC2)cc1 (configuration not stated)	none
CN(C)c1ccc(-c2nnn(CC(=O)NCc3ccc4c(c3)OCO4)n2)cc1	GPR7 antag 24 | GPR7 antag cf inactive | MCHR1 antag inactive
COc1ccccc1N(C(=O)c1ccco1)C(C(=O)NC1CCCCC1)c1cc(OC)c(OC)c(OC)c1 (configuration not stated)	OX1R antag-1 42, GPR7 antag 34 | GPR7 antag cf 37 | MCHR1 antag inactive
O=C(NCc1ccccc1)c1c(Cl)nc(Cl)c(Cl)c1Cl	GPR7 antag 76 | GPR7 antag cf 87 | MCHR1 antag 45
Clc1ccc(CN2C3=NCCCN3c3ccccc32)cc1Cl	GPR7 antag 24 | GPR7 antag cf 26 | MCHR1 antag 27
CCCCNS(=O)(=O)c1cccc(NC(=O)[C@H]2C[C@H](O)[C@@H](CO)O2)c1	none (no result: OX1R antag-1, CHO parental Ca, GPR7 antag, OX1R antag-2)
COc1cccc(CC2(CO)CCCN(Cc3c(C)cc(C)cc3-n3cccn3)C2)c1 (configuration not stated)	none (no result: GPR7 antag) | MCHR1 antag inactive
O=C(CN1C(=O)C2C3CC(C(Br)C3Br)C2C1=O)N1CCN(Cc2ccccc2)CC1 (configuration not stated)	GPR7 antag 29 | GPR7 antag cf 41 | MCHR1 antag inactive
CCOc1ccc(S(=O)(=O)Nc2cc(OC)ccc2OC)cc1	GPR7 antag 23 | GPR7 antag cf inactive | MCHR1 antag 34
CCOc1ccc(NC(=O)c2ccc(NC(=O)CSc3nc4ccccc4c(=O)[nH]3)cc2)cc1	none
CN(C)c1ccc(S(=O)(=O)N2CCCCC2)cc1NC(=O)C1=NN(c2ccccc2)C(=O)CC1	none
O=C(N/N=C/c1cccc(Oc2ccccc2)c1)c1ccc(O)cc1O	none (no result: OX1R antag-1, CHO parental Ca, OX1R antag-2)
Cc1ccccc1CC1(CO)CCCN(C(=O)c2ccccc2N(C)C)C1 (configuration not stated)	GPR7 antag 31 | GPR7 antag cf 36 | MCHR1 antag 31
Cc1ccc(S(=O)(=O)NCc2ccc(C(=O)NCc3cccnc3)cc2)cc1	GPR7 antag 23 (no result: MPTP block) | GPR7 antag cf inactive | MCHR1 antag inactive
Cc1ccc(OCC(=O)NCc2cccnc2)cc1	GPR7 antag 24 | GPR7 antag cf inactive | MCHR1 antag inactive
CC(=O)Nc1ccc(S(=O)(=O)N(CCCN2CCOCC2)Cc2cccs2)cc1	GPR7 antag 25 | GPR7 antag cf inactive | MCHR1 antag inactive
Nc1ccc(S(=O)(=O)NCC(=O)OCCOc2ccccc2)cc1[N+](=O)[O-]	none (no result: GPR7 antag)
O=C(CN1CCOc2ccccc21)NC1CCCCCCC1	GPR7 antag 25 | GPR7 antag cf inactive | MCHR1 antag inactive
O=[N+]([O-])c1cccc2c3c([nH]c12)CCCC3	none
O=C(c1ccc(Cl)c(S(=O)(=O)N2CCCCCC2)c1)N1CCCCC1	none (no result: GPR7 antag) | MCHR1 antag inactive
O=C(NC(=S)Nc1cccc2cccnc12)c1ccccc1	none
COc1cc(OC)c(CN2CCc3c([nH]c4ccccc34)C2)cc1Br	GPR7 antag 29 | GPR7 antag cf inactive | MCHR1 antag inactive
